Experimental data of several laboratories.
Lines come from different studies, so protocols differ. pEC50, pIC50, pKd, pKi: −log10 of the molar value.
Antigen peptide transporter 1/Antigen peptide transporter 2: Antigen peptide transporter 1/Antigen peptide transporter 2 (Homo sapiens, UniProt Q03518+Q03519)
Cnr1: Cannabinoid receptor 1 (Cnr1, Rattus norvegicus, UniProt P20272)
CP: CP (Tobacco mosaic virus, UniProt P69687)

COc1ccc2cccc(C(CO)CNC(=O)CF)c2c1 (stereo not shown) — pEC50 (Melatonin receptor type 1B (MTNR1B, Homo sapiens, UniProt P49286); β-arrestin recruitment, agonist): 8.57
C[C@H](NC(=O)[C@H](CCC(=O)O)NC(=O)[C@@H](NC(=O)[C@H](CO)NC(=O)[C@H](CCCCN)NC(=O)[C@H](CCC(N)=O)NC(=O)[C@H](Cc1ccc(O)cc1)NC(=O)[C@H](CCCNC(=N)N)NC(=O)[C@@H](N)CCCNC(=N)N)[C@@H](C)O)C(=O)O — pIC50 (Antigen peptide transporter 1/Antigen peptide transporter 2; ligand displacement): 6.15
CCCCCn1c2ccccc2c2cc(CN3CCCCC3)ccc21 — pKi (Cnr1; ligand displacement, radioligand; cell membranes): ~7.00
C/C(N)=N\C(=N/S(=O)(=O)c1ccc(C(F)(F)F)cc1)N1C[C@H](c2ccccc2)C(c2ccc(Cl)cc2)=N1 — pKi (Cnr1; ligand displacement, radioligand; cell membranes): 8.10
CCCCCn1c2ccccc2c2cc(C(=O)NCC3CCN(CC(=O)NC(C)(C)C)CC3)ccc21 — pKi (Cnr1; ligand displacement, radioligand): < 5.30
C[C@H](N)C(=O)N[C@@H](CCCNC(=N)N)C(=O)N[C@@H](C)C(=O)N[C@@H](C)C(=O)N[C@@H](C)C(=O)N[C@@H](C)C(=O)N[C@@H](C)C(=O)N[C@@H](C)C(=O)N[C@@H](CCCCN)C(=O)O — pIC50 (Antigen peptide transporter 1/Antigen peptide transporter 2; ligand displacement): 5.15
O=C(/C=C/c1cccc(S(=O)(=O)Nc2ccccc2)c1)NO — pKd (Protein deacetylase HDAC6 (HDAC6, Homo sapiens, UniProt Q9UBN7); cell-free assay): 6.28
CC[C@H](C)[C@H](NC(=O)[C@H](CCCNC(=N)N)NC(=O)[C@H](C)N)C(=O)N[C@@H](CC(=O)O)C(=O)N[C@@H](CCCCN)C(=O)N1CCC[C@H]1C(=O)N[C@H](C(=O)N[C@@H](CC(C)C)C(=O)N[C@@H](C)C(=O)O)[C@@H](C)CC — pIC50 (Antigen peptide transporter 1/Antigen peptide transporter 2; ligand displacement): 6.30
NC(=O)c1ncn([C@@H]2O[C@H](CO)[C@@H](O)[C@H]2O)n1 — pKd (CP; binding, MST): 3.92
CC[C@H](C)[C@H](NC(=O)[C@H](CC(C)C)NC(=O)[C@@H](N)CO)C(=O)NCC(=O)N[C@@H](CCCCN)C(=O)N[C@H](C(N)=O)C(C)C — pEC50 (Proteinase-activated receptor 2 (F2RL1, Homo sapiens, UniProt P55085); calcium signal, agonist): 5.24
CNCC(=O)N[C@@H](CO)C(=O)N[C@H]1[C@H](O)[C@@H](O)[C@H](n2ccc(N)nc2=O)O[C@@H]1C(N)=O — pKd (CP; binding, MST): 5.04
CC(C)C[C@H](NC(=O)[C@H](CCC(=O)O)NC(=O)[C@@H](NC(=O)[C@H](CO)NC(=O)[C@H](CCCCN)NC(=O)[C@H](CCC(N)=O)NC(=O)[C@H](Cc1ccc(O)cc1)NC(=O)[C@H](CCCNC(=N)N)NC(=O)[C@H](CCCNC(=N)N)NC(=O)[C@H](C)N)[C@@H](C)O)C(=O)N[C@@H](C)C(=O)O — pIC50 (Antigen peptide transporter 1/Antigen peptide transporter 2; ligand displacement): 5.59
COc1c(-c2ccccc2)oc2c(ccc3occc32)c1=O — pIC50 (Cyclin-dependent kinase 7, with cyclin H (CDK7, Homo sapiens, UniProt P50613); enzyme activity, inhibitor, ADP detection): < 4.00
